In one data set the test system is Nrf2 signal pathway. The experiment in a line: Western blot of Nrf2 signal pathway proteins in HepG-2 cells. The class given is cell-based. (In western blotting, separated proteins are transferred to a membrane and probed.)
The subject of another data set is Nrf2 pathway. Kind of data set: Western blot of Nrf2 pathway proteins in mice liver tissue. The class given is in vivo. The conditions noted are these: Sch B 25.0–100.0 mg/kg oral, 21 days, Western blotting. Put shortly:
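Mice were dosed orally once daily for 21 days (25.0, 50.0, 100 mg/kg, in 0.5% sodium carboxymethylcellulose). Frozen liver extracts were assayed for protein by Bradford, and equal protein was run on SDS-PAGE and blotted to PVDF. Membranes were blocked in 5% nonfat milk/TBS, probed with anti-Nrf2, HO-1, NQO1, GST or GR at 4°C overnight, then HRP secondary for 1 h at room temperature. Detection was by ECL on X-ray film.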

A further data set deals with CYP3A1 mRNA. The settings on record: rat primary hepatocytes, Sch B 0.1 µM; cited from earlier work.
Data set [1] relates to P-gp–mediated efflux and CYP3A-mediated metabolism. The conditions noted are these: rat, one single dose of Sch B 0.024 mM/kg; cited from earlier work.
A further data set deals with CYP3A. The settings on record: read-out: IC50 value, inhibition of CYP3A activity; rat liver microsomes; cited from earlier work.
Data set [2] has as its system CYP450 (CYP1A2/2C9/2D6/2E1/3A4). Kind of data set: Microsomal CYP450 activity detection. Type of data set: in vivo, mice. The settings on record: Sch B 25.0, 50.0 and 100.0 mg/kg oral, 21 days, dose-dependent. Summed up: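 Livers came from mice dosed orally for 21 days (25.0–100 mg/kg). Livers (~2 g) were homogenised at 4°C in phosphate buffer pH 7.4 with 1.0 mM EDTA and 250 mM sucrose, spun at 9,000× g then 100,000× g, and the pellet resuspended with 250 mM glycerol. Microsomes (0.5 mg/mL) were incubated with a probe cocktail: phenacetin 10 μM, tolbutamide 100 μM, dextromethorphan 2.5 μM, chlorzoxazone 20 μM, midazolam 5 μM. Reactions ran 30 min with 1 mM NADPH and were stopped with methanol. Metabolites were measured by LC–MS/MS.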

The test system of data set [3] is mice liver. Kind of data set: Histopathological analysis of H&E-stained mice liver sections. The class given is in vivo. Put shortly: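 Mice were given test compound (25.0, 50.0, 100 mg/kg) by mouth daily for 21 days in 0.5% sodium carboxymethylcellulose and killed 24 h after the last dose. Liver was fixed in neutral buffered formalin, embedded in paraffin, cut at 5 μm and stained with H&E.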

Data set [4] deals with mice liver. The experiment in a line: TUNEL immunofluorescence staining of mice liver. The conditions noted are these: 100 mg/kg Sch B oral, 21 days. The class given is in vivo. Put shortly: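 After 21 days of daily oral test compound (25.0–100 mg/kg, 0.5% sodium carboxymethylcellulose), paraffin liver sections (10 μm) were treated with 3% H2O2 in methanol for 10 min and blocked with 1% BSA/PBS for 30 min. They were incubated with […] at 4°C overnight, then Alexa Fluor donkey anti-rabbit (1:500) for 1 h at 37°C. Nuclei were stained with DAPI and sections imaged by fluorescence microscopy. n=6.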

[5] abbreviates: Sch B 5 µM, 48-hour incubation, Western blot.

pIC50: −log10 of the molar value.

In the case of `Nn1nnc2ccccc21` [ABT, 1-aminobenzotriazolea, reference compound], in the data set with Nrf2 signal pathway (ABT 0.5 mM combined with Sch B 5 µM, 48 hours), the “effect on Sch B-induced activation of Nrf2 and GST expression” value is recorded as “suppressed”.
In general, pIC50 refers to −log10 of the IC50, conventionally taken in molar units. In the case of `COc1cc2c(c(OC)c1OC)-c1c(cc3c(c1OC)OCO3)CC(C)C(C)C2` (stereo not shown) [Sch B, Schisandrin B], in the data set with Nrf2 pathway, the “protein expression of NQO-1 and GST in mice liver” value is on record as “dose-dependent increase”. Also, the “Nrf2 expression in mice liver” value with Nrf2 pathway (dose-dependent) is reported as “upregulated”. The “expression of CYP3A1 mRNA” value in the data set with CYP3A1 mRNA is given as “significantly increase”. In addition, the tacrolimus bioavailability result in data set [1] is recorded as “increase”. For the same molecule, in the data set with Nrf2 signal pathway (setting [5]), the “HO-1 and GR protein expression” value was “no changes”; the “expression of GST” value is recorded as “upregulated”; the “expression of Nrf2” value is on record as “upregulated”. The pIC50 in the data set with CYP3A was 5.26. Further, the “CYP450 (CYP1A2/2C9/2D6/2E1/3A4) activities in livers of mice” value in data set [2] was “considerably increased”. Further, the “centrilobular hepatocellular infiltration of lymphocytes” value in the data set with mice liver [3] (100 mg/kg Sch B oral, 21 days, H&E-stained liver sections) is “clearly evident”. Besides, the hepatotoxicity in mice entry with mice liver [3] (highest dose (100 mg/kg) only, oral, 3 weeks) is reported as “mild hepatotoxicity”. Further, the “positive TUNEL cell in liver” value in the data set with mice liver [4] is given as “very limited”.

The record behind these values is paper PMC6267698 (Drug Design, Development and Therapy, 2018).
